Measured values as given in ChEMBL document CHEMBL4689842, “EUbOPEN Chemogenomics Library wave 1” (2021).

Test system: U2OS
Assay: Multiplex assay against U2OS
Assay type: toxicity, cell-based
Conditions: human
Method in brief: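 Cells were classed with CellPathfinder machine-learning gating, first as Hoechst high-intensity objects or normal cells, then (normal cells) as healthy, pyknosed or fragmented nuclei, and finally (pyknosed cells) as mitotic or apoptotic. Staining of live cells at seeding used Hoechst33342, BioTracker Green Microtubule Cytoskeleton Dye, MitoTracker Red and Annexin V Alexa Fluor 680, with imaging on a CQ1 microscope at 37°C and 5% CO2 after compound addition. Tubulin, mitochondrial-mass and membrane-permeability phenotypes are per cents of healthy-nucleus cells.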

[1] = 12 h, 1 µM, compound concentration 1 uM, replicate 1
[2] = 12 h, 1 µM, compound concentration 1 uM, replicate 2
[3] = 12 h, 10 µM, compound concentration 10 uM, replicate 1
[4] = 12 h, 10 µM, compound concentration 10 uM, replicate 2
[5] = 24 h, 1 µM, compound concentration 1 uM, replicate 1
[6] = 24 h, 1 µM, compound concentration 1 uM, replicate 2
[7] = 24 h, 10 µM, compound concentration 10 uM, replicate 1
[8] = 24 h, 10 µM, compound concentration 10 uM, replicate 2
[9] = 48 h, 1 µM, compound concentration 1 uM, replicate 1
[10] = 48 h, 1 µM, compound concentration 1 uM, replicate 2
[11] = 48 h, 10 µM, compound concentration 10 uM, replicate 1
[12] = 48 h, 10 µM, compound concentration 10 uM, replicate 2

## CCOC(=O)c1c(C)[nH]c2ccc3c(c12)CN1CCc2cc(OC)ccc2C1O3 (stereo not drawn)
[1]
  Population Apoptotic (%): 72%
  Population Fragmented Nuclei (%): 9%
  Population Healthy Nuclei (%): 81%
  Population Hoechst High Intensity Objects (%): 5%
  Population Membrane Permeable-Phenotype (%): 6%
  Population Mitochondria Different-Phenotype (%): 78%
  Population Mitotic Cells (%): 27%
  Population Normal (%): 94%
  Population Pyknosed Nuclei (%): 8%
  Population Tubulin-Different-Phenotype (%): 72%
  Total Cell Count: 123
[2]
  Population Apoptotic (%): 9%
  Population Healthy Nuclei (%): 76%
  Population Hoechst High Intensity Objects (%): 9%
  Population Membrane Permeable-Phenotype (%): 3%
  Population Mitochondria Different-Phenotype (%): 70%
  Population Mitotic Cells (%): 90%
  Population Normal (%): 90%
  Population Pyknosed Nuclei (%): 14%
  Population Tubulin-Different-Phenotype (%): 62%
  Total Cell Count: 65
[3]
  Population Apoptotic (%): 73%
  Population Fragmented Nuclei (%): 9%
  Population Healthy Nuclei (%): 68%
  Population Hoechst High Intensity Objects (%): 5%
  Population Membrane Permeable-Phenotype (%): 68%
  Population Mitotic Cells (%): 26%
  Population Normal (%): 94%
  Total Cell Count: 135
[4]
  Population Apoptotic (%): 80%
  Population Fragmented Nuclei (%): 2%
  Population Healthy Nuclei (%): 75%
  Population Hoechst High Intensity Objects (%): 11%
  Population Membrane Permeable-Phenotype (%): 70%
  Population Mitochondria Different-Phenotype (%): 100%
  Population Mitotic Cells (%): 20%
  Population Normal (%): 88%
  Population Pyknosed Nuclei (%): 22%
  Population Tubulin-Different-Phenotype (%): 100%
  Total Cell Count: 84
[5]
  Population Apoptotic (%): 41%
  Population Fragmented Nuclei (%): 8%
  Population Healthy Nuclei (%): 79%
  Population Hoechst High Intensity Objects (%): 5%
  Population Membrane Permeable-Phenotype (%): 3%
  Population Mitochondria Different-Phenotype (%): 68%
  Population Mitotic Cells (%): 58%
  Population Normal (%): 94%
  Population Pyknosed Nuclei (%): 12%
  Population Tubulin-Different-Phenotype (%): 40%
  Total Cell Count: 127
[6]
  Population Apoptotic (%): 8%
  Population Fragmented Nuclei (%): 9%
  Population Healthy Nuclei (%): 75%
  Population Membrane Permeable-Phenotype (%): 1%
  Population Mitochondria Different-Phenotype (%): 58%
  Population Mitotic Cells (%): 91%
  Population Pyknosed Nuclei (%): 14%
  Population Tubulin-Different-Phenotype (%): 35%
  Total Cell Count: 65
[7]
  Population Apoptotic (%): 90%
  Population Fragmented Nuclei (%): 13%
  Population Healthy Nuclei (%): 49%
  Population Hoechst High Intensity Objects (%): 4%
  Population Membrane Permeable-Phenotype (%): 78%
  Population Mitochondria Different-Phenotype (%): 100%
  Population Mitotic Cells (%): 9%
  Population Normal (%): 95%
  Population Pyknosed Nuclei (%): 37%
  Population Tubulin-Different-Phenotype (%): 100%
  Total Cell Count: 143
[8]
  Population Apoptotic (%): 89%
  Population Fragmented Nuclei (%): 6%
  Population Healthy Nuclei (%): 52%
  Population Hoechst High Intensity Objects (%): 11%
  Population Membrane Permeable-Phenotype (%): 83%
  Population Mitotic Cells (%): 10%
  Population Normal (%): 88%
  Population Pyknosed Nuclei (%): 41%
  Total Cell Count: 87
[9]
  Population Apoptotic (%): 44%
  Population Fragmented Nuclei (%): 7%
  Population Healthy Nuclei (%): 83%
  Population Hoechst High Intensity Objects (%): 2%
  Population Membrane Permeable-Phenotype (%): 1%
  Population Mitochondria Different-Phenotype (%): 22%
  Population Mitotic Cells (%): 55%
  Population Normal (%): 97%
  Population Pyknosed Nuclei (%): 9%
  Population Tubulin-Different-Phenotype (%): 13%
  Total Cell Count: 115
[10]
  Population Apoptotic (%): 41%
  Population Fragmented Nuclei (%): 8%
  Population Healthy Nuclei (%): 81%
  Population Hoechst High Intensity Objects (%): 7%
  Population Membrane Permeable-Phenotype (%): 9%
  Population Mitochondria Different-Phenotype (%): 27%
  Population Mitotic Cells (%): 58%
  Population Normal (%): 92%
  Population Pyknosed Nuclei (%): 10%
  Population Tubulin-Different-Phenotype (%): 19%
  Total Cell Count: 67
[11]
  Population Apoptotic (%): 100%
  Population Fragmented Nuclei (%): 13%
  Population Healthy Nuclei (%): 50%
  Population Hoechst High Intensity Objects (%): 6%
  Population Membrane Permeable-Phenotype (%): 88%
  Population Mitotic Cells (%): 0%
  Population Normal (%): 93%
  Population Pyknosed Nuclei (%): 35%
  Population Tubulin-Different-Phenotype (%): 100%
  Total Cell Count: 196
[12]
  Population Apoptotic (%): 84%
  Population Fragmented Nuclei (%): 14%
  Population Healthy Nuclei (%): 45%
  Population Hoechst High Intensity Objects (%): 14%
  Population Membrane Permeable-Phenotype (%): 81%
  Population Mitochondria Different-Phenotype (%): 100%
  Population Mitotic Cells (%): 15%
  Population Normal (%): 85%
  Population Pyknosed Nuclei (%): 39%
  Population Tubulin-Different-Phenotype (%): 95%
  Total Cell Count: 121
